Laboratory results as given in ChEMBL document CHEMBL1145212, “Fluorinated diaryl sulfides as serotonin transporter ligands: synthesis, structure-activity relationship study, and in vivo evaluation of fluorine-18-labeled compounds as PET imaging agents” (J Med Chem, 2005).
pKi: −log10 of the molar value.

How the values were obtained:
[1] = species: Rattus norvegicus; assay: Regional uptake of [18F]AFA in hippocampus of rat pretreated with compound 7e; n=3; type: functional, organism-based; settings: tested as the 18F-labelled form
[2] = species: Rattus norvegicus; assay: Regional uptake of [18F]AFA in hypothalamus of rat pretreated with compound 7e; n=3; type: functional, organism-based; settings: tested as the 18F-labelled form
[3] = species: Rattus norvegicus; assay: Regional uptake of [18F]-AFA in blood of rat pretreated with compound citalopram; n=3; type: functional, organism-based; settings: tested as the 18F-labelled form
How it was run: (§1)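 Male Sprague-Dawley rats, three per group, received blocker (2 mg/kg iv in saline) or saline only (controls) 10–15 min before about 20 µCi of tail-vein F-18 radioligand. Killed 60 min after tracer. Blood and brain regions weighed and gamma-counted. %ID/g was decay- and tail-corrected; mean ± SD.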

[4] = species: Rattus norvegicus; assay: Regional uptake of [18F]AFA in blood of rat pretreated with compound nisoxetine; n=3; type: functional, organism-based; settings: tested as the 18F-labelled form; how it was run: as §1
[5] = species: Rattus norvegicus; assay: Regional uptake of [18F]AFA in frontal cortex of rat pretreated with compound 7e; n=3; type: functional, organism-based; settings: tested as the 18F-labelled form
[6] = species: Rattus norvegicus; assay: Regional uptake of [18F]-AFA in striatum of rat pretreated with compound GBR-12935; n=3; type: functional, organism-based; settings: tested as the 18F-labelled form; how it was run: as §1
[7] = species: Rattus norvegicus; assay: Regional uptake of [18F]AFA in thalamus of rat pretreated with compound GBR-12935; n=3; type: functional, organism-based; settings: tested as the 18F-labelled form; how it was run: as §1
[8] = species: Rattus norvegicus; assay: Regional uptake of [18F]AFA in striatum of rat pretreated with compound citalopram; n=3; type: functional, organism-based; settings: tested as the 18F-labelled form; how it was run: as §1
[9] = species: Rattus norvegicus; assay: Regional uptake of [18F]AFA in striatum of rat pretreated with compound nisoxetine; n=3; type: functional, organism-based; settings: tested as the 18F-labelled form; how it was run: as §1
[10] = species: Rattus norvegicus; assay: Regional uptake of [18F]AFA in thalamus of rat pretreated with compound citalopram; n=3; type: functional, organism-based; settings: tested as the 18F-labelled form; how it was run: as §1
[11] = species: Rattus norvegicus; assay: Regional uptake of [18F]AFA in thalamus of rat pretreated with compound nisoxetine; n=3; type: functional, organism-based; settings: tested as the 18F-labelled form; how it was run: as §1
[12] = species: Rattus norvegicus; assay: Regional uptake of [18F]AFA in hippocampus of rat pretreated with compound GBR-12935; n=3; type: functional, organism-based; settings: tested as the 18F-labelled form; how it was run: as §1
[13] = species: Rattus norvegicus; assay: Regional uptake of [18F]AFA in cerebellum of rat pretreated with compound citalopram; n=3; type: functional, organism-based; settings: tested as the 18F-labelled form; how it was run: as §1
[14] = species: Rattus norvegicus; assay: Regional uptake of [18F]AFA in cerebellum of rat pretreated with compound nisoxetine; n=3; type: functional, organism-based; settings: tested as the 18F-labelled form; how it was run: as §1
[15] = species: Rattus norvegicus; assay: Regional uptake of [18F]AFA in hypothalamus of rat pretreated with compound GBR-12935; n=3; type: functional, organism-based; settings: tested as the 18F-labelled form; how it was run: as §1
[16] = species: Rattus norvegicus; assay: Regional uptake of [18F]AFA in hippocampus of rat pretreated with compound citalopram; n=3; type: functional, organism-based; settings: tested as the 18F-labelled form; how it was run: as §1
[17] = species: Rattus norvegicus; assay: Regional uptake of [18F]AFA in hippocampus of rat pretreated with compound nisoxetine; n=3; type: functional, organism-based; settings: tested as the 18F-labelled form; how it was run: as §1
[18] = species: Rattus norvegicus; assay: Regional uptake of [18F]AFA in frontal cortex of rat pretreated with compound GBR-12935; n=3; type: functional, organism-based; settings: tested as the 18F-labelled form; how it was run: as §1
[19] = species: Rattus norvegicus; assay: Regional uptake of [18F]-AFA in hypothalamus of rat pretreated with compound nisoxetine; n=3; type: functional, organism-based; settings: tested as the 18F-labelled form; how it was run: as §1
[20] = species: Rattus norvegicus; assay: Regional uptake of [18F]AFA in frontal cortex of rat pretreated with compound citalopram; n=3; type: functional, organism-based; settings: tested as the 18F-labelled form; how it was run: as §1
[21] = species: Rattus norvegicus; assay: Regional uptake of [18F]AFA in frontal cortex of rat pretreated with compound nisoxetine; n=3; type: functional, organism-based; settings: tested as the 18F-labelled form; how it was run: as §1
[22] = biological target: Sodium-dependent serotonin transporter (Homo sapiens, UniProt P31645); assay: In vitro displacement of [3H]paroxetine from human serotonin transporter expressed in HEK293 cells; type: cell-based
Chain of Sodium-dependent serotonin transporter (P31645 whole entry): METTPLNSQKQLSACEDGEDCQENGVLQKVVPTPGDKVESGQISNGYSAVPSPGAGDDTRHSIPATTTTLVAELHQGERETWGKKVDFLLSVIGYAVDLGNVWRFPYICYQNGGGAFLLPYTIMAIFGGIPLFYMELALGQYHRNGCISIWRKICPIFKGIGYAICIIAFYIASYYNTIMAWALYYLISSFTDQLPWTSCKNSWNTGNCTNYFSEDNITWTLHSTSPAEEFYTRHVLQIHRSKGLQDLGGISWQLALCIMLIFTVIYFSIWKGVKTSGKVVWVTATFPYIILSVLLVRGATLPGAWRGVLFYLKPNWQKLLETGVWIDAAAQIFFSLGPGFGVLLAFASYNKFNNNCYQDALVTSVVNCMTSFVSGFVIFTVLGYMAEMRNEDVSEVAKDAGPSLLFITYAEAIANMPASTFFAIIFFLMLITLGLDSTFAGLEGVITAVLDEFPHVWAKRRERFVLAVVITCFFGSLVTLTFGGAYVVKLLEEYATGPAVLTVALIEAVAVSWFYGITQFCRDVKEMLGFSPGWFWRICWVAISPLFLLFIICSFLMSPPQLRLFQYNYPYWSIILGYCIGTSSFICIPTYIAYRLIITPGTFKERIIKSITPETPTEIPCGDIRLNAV

[23] = species: Rattus norvegicus; assay: Regional uptake of [18F]AFA in thalamus of rat pretreated with compound 7e; n=3; type: functional, organism-based; settings: tested as the 18F-labelled form
[24] = species: Rattus norvegicus; assay: Regional uptake of [18F]AFA in cerebellum of rat pretreated with compound GBR-12935; n=3; type: functional, organism-based; settings: tested as the 18F-labelled form; how it was run: as §1
[25] = species: Rattus norvegicus; assay: Regional uptake of [18F]AFA in hypothalamus of rat pretreated with compound citalopram; n=3; type: functional, organism-based; settings: tested as the 18F-labelled form; how it was run: as §1

For `CN(C)Cc1ccccc1Sc1ccc(CCF)cc1N`, the Uptake [1] was 0.11 %ID/g, the Uptake [2] was 0.15 %ID/g and the Uptake [3] was 0.08 %ID/g. It also gave an Uptake [4] of 0.06 %ID/g, an Uptake [5] of 0.1 %ID/g and an Uptake [6] of 0.2 %ID/g. For the same compound, the Uptake [7] was 0.25 %ID/g, the Uptake [8] was 0.09 %ID/g and the Uptake [9] was 0.21 %ID/g. The Uptake [10] was 0.11 %ID/g, the Uptake [11] was 0.29 %ID/g and the Uptake [12] was 0.18 %ID/g. It also gave an Uptake [13] of 0.06 %ID/g, an Uptake [14] of 0.07 %ID/g and an Uptake [15] of 0.32 %ID/g. The Uptake [16] was 0.09 %ID/g, the Uptake [17] was 0.17 %ID/g and the Uptake [18] was 0.17 %ID/g. For the same compound, the Uptake [19] was 0.33 %ID/g, the Uptake [20] was 0.08 %ID/g and the Uptake [21] was 0.19 %ID/g. It also gave a pKi [22] of 8.74, an Uptake [23] of 0.14 %ID/g and an Uptake [24] of 0.06 %ID/g. The Uptake [25] was 0.12 %ID/g.
